TRPC4 act: TRPC4 (mouse) channel activation; HEK293 TRPC4beta/mu-opioid, Fluo4 calcium fluorescence; hits give high values; B-score at 10 µM; 310,000 compounds, 0.49% hits; AID 2237;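 active means B-score above 5 SD of library B-scores, and initial fluorescence ratio not above library mean plus 5 SD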;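 further: positive B-score marks a calcium rise read as TRPC4 activation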
Target sequence (Q9QUQ5 whole entry, looked up): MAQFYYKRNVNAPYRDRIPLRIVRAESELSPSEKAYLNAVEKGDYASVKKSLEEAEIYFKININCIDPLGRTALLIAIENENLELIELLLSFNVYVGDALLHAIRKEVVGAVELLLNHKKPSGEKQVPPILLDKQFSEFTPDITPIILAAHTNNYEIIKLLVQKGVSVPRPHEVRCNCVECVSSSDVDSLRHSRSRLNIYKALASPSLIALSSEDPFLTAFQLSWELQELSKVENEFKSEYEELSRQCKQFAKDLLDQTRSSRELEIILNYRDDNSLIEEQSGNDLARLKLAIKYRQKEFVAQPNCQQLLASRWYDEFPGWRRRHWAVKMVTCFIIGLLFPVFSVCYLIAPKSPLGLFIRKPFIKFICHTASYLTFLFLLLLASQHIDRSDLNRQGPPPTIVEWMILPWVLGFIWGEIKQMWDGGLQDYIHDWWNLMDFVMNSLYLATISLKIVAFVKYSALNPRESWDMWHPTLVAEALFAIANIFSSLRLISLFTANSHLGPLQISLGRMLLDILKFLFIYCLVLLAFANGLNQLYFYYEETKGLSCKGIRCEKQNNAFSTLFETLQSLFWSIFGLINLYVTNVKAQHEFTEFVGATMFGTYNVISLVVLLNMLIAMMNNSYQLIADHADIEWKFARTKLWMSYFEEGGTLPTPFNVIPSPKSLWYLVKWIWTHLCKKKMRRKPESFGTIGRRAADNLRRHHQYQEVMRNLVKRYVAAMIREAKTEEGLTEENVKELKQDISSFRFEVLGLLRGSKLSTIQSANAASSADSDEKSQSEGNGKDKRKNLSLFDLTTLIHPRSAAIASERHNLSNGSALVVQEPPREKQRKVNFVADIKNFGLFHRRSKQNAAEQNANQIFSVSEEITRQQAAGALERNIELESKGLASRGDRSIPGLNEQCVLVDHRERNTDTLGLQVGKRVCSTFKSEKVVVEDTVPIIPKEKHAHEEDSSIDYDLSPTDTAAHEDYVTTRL
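Material: HEK293 stable line with TRPC4beta plus mu-opioid receptor; technique: Fluo4 calcium-sensitive dye fluorescence, kinetic, 1 Hz baseline; timing: Fluo4 dye loading 45 min at room temperature, 110 s recording; controls: assay buffer as low control, maximal DAMGO as high control; read-out: integrated baseline-normalised fluorescence ratio, converted to per-well B score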
TRPC6 activator: activates the mouse TRPC6 cation channel; Q61143; HEK293-TRPC6 membrane potential dye fluorescence; hits give high values; B-score at 10 µM; 310,000 compounds, 0.13% hits;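 active means B-score of the integrated fluorescence ratio above library mean plus 3 SD, and starting fluorescence ratio within library mean plus 5 SD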;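 further: higher score means more depolarization so channel activation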
TRPC4 potent: allosteric potentiators of mouse TRPC4 channel. Q9QUQ5. AID 2227. HEK293 TRPC4beta/mu-opioid, DAMGO EC20, Fluo-4 Ca2+ flux; hits give high values. B-score at 10 µM. 310,000 compounds, 0.42% hits;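 active means B-score of calcium response area above 5 SD of library B-scores, with initial fluorescence ratio within 5 SD of library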;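 further: B-score of integrated fluorescence ratio over time as area under calcium response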
TRPC4 inh: blocks the mouse TRPC4 cation channel. HEK293 TRPC4beta/mu-opioid, DAMGO-evoked Fluo4 calcium flux; hits give low values. B-score at 10 µM. 300,000 compounds, 0.39% hits. Q9QUQ5;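 active means B-score over 3 SD under the library average, no early fluorescence shift, positive overall ratio signal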
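Assay system: TRPC4beta/mu-opioid receptor HEK293 cell line; compound dosing: single concentration per test compound; detection: Fluo4 Ca2+ flux fluorescence; evaluation: per-well B score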
TRPC6 inh: mouse TRPC6 channel inhibition. Q61143. HEK293-TRPC6, membrane potential dye, ACh-evoked depolarization; hits give low values. B-score at 10 µM. 310,000 compounds, 1.1% hits. AID 2553;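 active means B-score under library mean minus 3 SD, initial fluorescence not abnormally high, positive integrated signal ratio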;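 further: B-score derived from integrated fluorescence ratio over the kinetic read; more negative B-score means stronger inhibition of depolarization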
TRPC4 sel inh 2: second check of whether TRPC6 inhibitors also affect mouse TRPC4; shares compounds with TRPC6 inh; HEK293 TRPC4/MOR, membrane potential dye fluorescence; channel activated by saturating DAMGO dose; inhibition, % at 10 µM; 920 compounds, 42% hits;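 active means compounds whose fluorescence signal differed from control wells by over 3 SD, either direction, in both duplicate plates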
TRPC4 spec: selectivity of TRPC6 inhibitors: effect on mouse TRPC4; shares compounds with TRPC6 inh; HEK293 TRPC4/mu-opioid, membrane potential fluorescence; 920 compounds, 61% hits; activity change, negative = inhibition, % at 10 µM;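 active means rise or fall in signal beyond 3 SD of buffer-only wells in both replicate plates, either sign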;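 further: integrated kinetic ratio of fluorescence range over baseline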
HEK293 MPD ctr 2-1: parental HEK293 nonspecific activity of TRPC6 inhibitors, second screen; shares compounds with TRPC6 inh; parental HEK293 membrane potential dye fluorescence; maximal acetylcholine challenge after compound addition; signal change vs control, % at 10 µM; 920 compounds, 31% hits; AID 2779;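 active means membrane potential signal moving either way by over 3 SD of the maximum-effect control, in both duplicate plates, meaning non-specific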
HEK293 MPD ctr-1: checks TRPC6 inhibitor effects in parental HEK293 cells; membrane potential signal change, % at 10 µM; shares compounds with TRPC6 inh; AID 2780; parental HEK293 membrane potential dye fluorescence; 920 compounds, 60% hits;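 active means membrane potential signal shifting up or down by more than 3 SD of buffer-only wells, on both duplicate plates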
HEK293 MPD ctr-2: checks TRPC6 modulator effects in parental HEK293 cells | 2,400 compounds, 51% hits | shares compounds with TRPC6 inh | AID 488924 | membrane potential dye fluorescence | membrane potential signal change, % at 10 µM;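 active means membrane potential signal moves up or down beyond 5 SD from buffer-only wells, on both duplicate plates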
HEK293 MPD ctr 2-2: second counter-screen for TRPC6 modulators: effect in parental HEK293 cells. AID 488926. 2,400 compounds, 14% hits. inhibition, % at 10 µM. membrane potential dye fluorescence; after compound, maximal acetylcholine stimulation. shares compounds with TRPC6 inh;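 active means membrane potential signal drops by more than 5 SD from the mean control signal, in both duplicate plates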;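 further: plate controls were acetylcholine ECmax control wells for no effect and buffer only wells for full effect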
TRPC4/MOR mod: mouse TRPC4 off-target activity of TRPC6 modulators. 2,400 compounds, 69% hits. HEK293 TRPC4/mu-opioid, membrane potential fluorescence. percent change from control (negative = decrease, positive = increase), % at 10 µM. AID 488927. shares compounds with TRPC6 inh;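 active means membrane potential signal moved up or down beyond 5 SD of buffer control wells, in both duplicate plates, actives on both sides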;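 further: plate controls were assay buffer wells for no effect and DAMGO maximal-effect wells for full effect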
TRPC4/MOR inh 2: mouse TRPC4 off-target activity of TRPC6 modulators, second screen | shares compounds with TRPC6 inh | HEK293 TRPC4/mu-opioid, membrane potential dye fluorescence; stimulated with maximal-effect DAMGO | inhibition, % at 10 µM | 2,400 compounds, 55% hits;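 active means drop in membrane potential signal beyond 5 SD of the control wells in both duplicate plates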;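 further: TRPC4 counter screen for TRPC6 hits run under conditions tuned for TRPC6 not TRPC4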
TRPC6 block conf: confirmation of mouse TRPC6 inhibitors | shares compounds with TRPC6 inh | HEK293-TRPC6, membrane potential dye, ACh-evoked depolarization | inhibition, % at 10 µM | 3,300 compounds, 43% hits;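 active means fluorescence ratio falls more than 5 SD below the full-stimulation control mean, in both duplicate runs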;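 further: integrated fluorescence ratio of peak minus minimum over baseline after agonist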
TRPC6 act conf: mouse TRPC6 activator confirmation | AID 488961 | activation, % at 10 µM | HEK293-TRPC6 membrane potential dye fluorescence, FDSS | 2,800 compounds, 11% hits | shares compounds with TRPC6 inh;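 active means ratio signal rise beyond 5 SD above unstimulated control wells' mean, seen in both duplicate runs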;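 further: plate controls were buffer EC0 wells for no effect and acetylcholine ECmax response for full effect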
The depositor's hits bear a star; i = inactive; x = no result given. Rows were chosen to be rich in hits. Some 2.3% of all compounds tested hit in one or more screens of this group.

SMILES | TRPC4 act | TRPC6 activator | TRPC4 potent | TRPC4 inh | TRPC6 inh | HEK293 MPD ctr-2 | HEK293 MPD ctr 2-2 | TRPC4/MOR mod | TRPC4/MOR inh 2 | TRPC6 block conf | TRPC6 act conf | others
Cc1ccc(C2C3=C(NCCN=C3c3ccccc3)C(=O)N2c2ccccc2)cc1 (stereo unspecified) | i | i | i | i | -6.6* | x | x | x | x | 75%* | i | TRPC4 sel inh 2=16%*;TRPC4 spec=18%*;HEK293 MPD ctr 2-1=i;HEK293 MPD ctr-1=1.3%*
N=c1n(Cc2ccccc2)c2ccccc2n1CC(O)COc1ccccc1 (stereo unspecified) | 56* | i | i | i | -9.9* | x | x | x | x | 63%* | x | TRPC4 sel inh 2=-6.5%*;TRPC4 spec=56%*;HEK293 MPD ctr 2-1=i;HEK293 MPD ctr-1=14%*
N#CCCN(CCN1CCCC1)S(=O)(=O)c1ccc(-c2ccc([N+](=O)[O-])cc2)cc1 | i | i | i | i | -7.8* | x | x | x | x | 88%* | i | TRPC4 sel inh 2=32%*;TRPC4 spec=-27%*;HEK293 MPD ctr 2-1=30%*;HEK293 MPD ctr-1=-268%*
N#CCCN(CCC#N)C(=O)c1ccc(Cl)cc1 | i | i | i | i | -14* | i | i | i | i | i | i
CCOC(=O)C1=C(CNCc2ccccc2Cl)NC(=O)NC1c1cccc([N+](=O)[O-])c1 (stereo unspecified) | i | i | i | i | i | x | x | x | x | x | x
COc1ccc(S(=O)(=O)Nc2cccc(N(C)S(C)(=O)=O)c2)cc1Br | i | i | i | i | i | x | x | x | x | x | x
COc1ccc(/C=N/n2c(C3CCCCC3)n[nH]c2=S)c(OC)c1 | i | i | i | i | i | x | x | x | x | x | x
CC1CC(OC(=O)C(O)c2ccccc2)CC(C)(C)N1C (stereo unspecified) | i | i | i | i | -5.7* | i | i | 8.5%* | i | 56%* | i
CN(Cc1ccccc1)Cc1nc2c(c(=O)n(C)c(=O)n2C)n1Cc1ccc(F)cc1 | i | i | i | i | i | x | x | x | x | x | x
CCOC(=O)c1c(NC(=O)c2cccc(N3C(=O)CCC3=O)c2)sc2c1CCN(CC)C2 | i | i | i | i | -6.3* | i | i | i | 28%* | i | i
O=C(O)c1ccc(Cl)c(S(=O)(=O)N(Cc2ccccc2)c2ccc(F)cc2)c1 | i | 17* | i | i | i | 140%* | i | 22%* | i | i | 144%*
Cc1ccc(CNC(=O)C(=O)NCC2OCCN2S(=O)(=O)c2ccc(Br)cc2)cc1 (stereo unspecified) | i | i | i | i | i | x | x | x | x | x | x
CN(C)c1ccc2nc3ccc(=[N+](C)C)cc-3sc2c1 | i | i | i | i | -14* | -224%* | 132%* | -36%* | 66%* | 80%* | i
O=S(=O)(c1cc(F)ccc1F)N1CCN(c2ncccn2)CC1 | i | i | i | i | i | x | x | x | x | x | x
COc1nc(C)nc2c1sc1nc3c(cc12)COC(C)(C)C3 | i | i | i | i | -6.4* | i | i | -12%* | i | i | i
O=C1c2ccccc2C(=O)c2c1ccc1c(=O)n(C3CCCCC3)[nH]c21 | i | i | i | i | -5.1* | -94%* | i | -20%* | i | i | i
COc1ccc(CNc2ccc(Cl)cc2)cc1Cn1ccnc1 | i | i | i | i | -5.2* | i | i | i | 56%* | i | i
CCOC(=O)C1CCN(C(=O)c2sc3nc(C)nc(N4CCC(C)CC4)c3c2C)CC1 | i | 14* | i | i | -9* | 198%* | i | 30%* | i | 78%* | 127%*
O=C(NC1CCCCC1)c1ccc(CNc2ccccc2)o1 | i | i | i | i | i | x | x | x | x | x | x
Cc1ccc(N=Cc2c(O)n(C)c(=O)n(C)c2=O)nc1 | i | i | i | i | -5.6* | i | i | -15%* | i | i | i
COc1ccc(CN2CCNC(=O)C2CC(=O)NCC(C)(C)N2CCOCC2)cc1C (stereo unspecified) | i | i | i | i | i | x | x | x | x | x | x
CC(C)c1c(O)nc(SCCN2CCOCC2)[nH]c1=O | i | i | i | i | i | x | x | x | x | x | x
CCC(C(=O)NC1CCCCC1)n1c(SCc2cccc(C)c2)nc2ccncc21 (stereo unspecified) | i | i | i | i | i | x | x | x | x | x | x
NS(=O)(=O)c1ccc(CCNC(=O)NC2(C(F)(F)F)Oc3ccccc3O2)cc1 | i | i | i | i | -5.7* | i | i | i | i | i | i
CCN(CC)CCOC(=O)c1ccc(NC(=O)C(C)NC(=O)C23CC4CC(CC(C4)C2)C3)cc1 (stereo unspecified) | i | i | i | i | i | x | x | x | x | x | x
N=c1c2c(-c3ccccc3)c(-c3ccccc3)n(Cc3ccco3)c2ncn1CCN1CCOCC1 | i | i | i | i | -9.9* | x | x | x | x | i | i | TRPC4 sel inh 2=40%*;TRPC4 spec=3.4%*;HEK293 MPD ctr 2-1=208%*;HEK293 MPD ctr-1=8.2%*
Cc1ccc(Cl)cc1NC(=O)CC(O)(C(F)(F)F)C(F)(F)F | i | i | i | i | -8.1* | x | x | x | x | 110%* | x | TRPC4 sel inh 2=58%*;TRPC4 spec=41%*;HEK293 MPD ctr 2-1=-77%*;HEK293 MPD ctr-1=28%*
Cc1nnc(SCCn2c(N3CCN(C)CC3)nc3c2c(=O)n(C)c(=O)n3C)s1 | i | i | i | i | -13* | -231%* | 96%* | -35%* | 59%* | 72%* | i

Assay outcomes: PubChem BioAssay, Johns Hopkins Ion Channel Center
